Laboratory results from ChEMBL document CHEMBL1123566, “Synthesis and cardiac electrophysiological activity of 2- and 3-[(substituted phenyl)alkyl]quinuclidines. Structure-activity relationships” (1987).
“And” between values parts separate entries of the source, which are not always exact repeats. Identical values can stand only once.

How the values were obtained:
[1] = species: Canis familiaris; assay: In vitro electrophysiological activity in canine cardiac Purkinje fibres given as maximum % change for action potential duration at 0.1-100 uM concentration; assay type: functional, Canis lupus familiaris, Purkinje fiber
In short: (§1)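 Canine cardiac Purkinje fibres, intracellular recording at 1 s basic cycle length, over cumulative concentration ranges. Compound 10 mM stock in deionized water diluted into Tyrode's. Each fibre used once as its own control. Value is the maximum % change from control in APD at 95% repolarization, with the concentration where it occurred; both values given if a biphasic response (>20% reversal) occurred.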

[2] = species: Canis familiaris; assay: In vitro electrophysiological evaluation in canine cardiac Purkinje fibres reported as % change for action potential duration at 0.1-100 uM concentration range; assay type: functional, Canis lupus familiaris, Purkinje fiber
In short: (§2)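 Canine cardiac Purkinje fibres, intracellular microelectrode recording, paced at a basic cycle length of 1 s. APD95 and Vmax read simultaneously. Compound: 10 mM stock in deionized water, diluted into Tyrode's solution, tested over the stated concentration range. Each fibre used once as its own control. Result is % change from control, given at 10 µM or as the maximum with its concentration. M = <10% decrease or an increase in Vmax.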

[3] = species: Canis familiaris; assay: In vitro electrophysiological evaluation in canine cardiac Purkinje fibres reported as percent change Vmax concentration range of 0.1-100 uM; assay type: functional; settings: Canis lupus familiaris; Purkinje fiber; in short: as §2
[4] = species: Canis familiaris; assay: In vitro electrophysiological activity in canine cardiac Purkinje fibres given as maximum % change for action potential duration at 1 uM concentration; assay type: functional, Canis lupus familiaris, Purkinje fiber; in short: as §1
[5] = species: Canis familiaris; assay: In vitro electrophysiological evaluation in canine cardiac Purkinje fibres reported as % change for action potential duration at 1-100 uM concentration range; assay type: functional, Canis lupus familiaris, Purkinje fiber
In short: (§3)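 Canine cardiac Purkinje fibers, intracellular recording, paced at a basic cycle length of 1 s. APD95 and Vmax are recorded together across cumulative concentrations. Compound is a 10 mM aqueous stock diluted into Tyrode's solution. Each fiber is used once as its own control. Readouts are percent change from control at 10 μM, and the maximum change with the concentration where it occurred.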

[6] = species: Canis familiaris; assay: In vitro electrophysiological evaluation in canine cardiac Purkinje fibres reported as percent change Vmax concentration range of 1-100 uM; assay type: functional; settings: Canis lupus familiaris; Purkinje fiber; in short: as §3
[7] = species: Canis familiaris; assay: In vitro electrophysiological evaluation in canine cardiac Purkinje fibres reported as maximum percent change Vmax concentration range of 1-100 uM; assay type: functional; settings: Canis lupus familiaris; Purkinje fiber; in short: as §3
[8] = species: Canis familiaris; assay: In vitro electrophysiological activity in canine cardiac Purkinje fibres given as maximum % change for action potential duration at 100 uM concentration; assay type: functional, Canis lupus familiaris, Purkinje fiber; in short: as §1
[9] = species: Canis familiaris; assay: In vitro electrophysiological evaluation in canine cardiac ventricular muscle reported as % change for conduction time(CT) at 10 uM at 0.1-100 uM concentration range; Minimal (<10% decrease or increase in CT).; assay type: functional, Canis lupus familiaris, Muscle tissue
[10] = species: Canis familiaris; assay: In vitro electrophysiological evaluation in canine cardiac ventricular muscle reported as maximum % change for functional refractory period (FRP) at 0.1-100 uM concentration range; concentration at which it occurred is 100 uM.; parameters: species or system Canis lupus familiaris, Muscle tissue
In short: (§4)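 Canine right ventricle and papillary muscle strips in oxygenated Tyrode's solution, fitted with stimulating and recording electrodes. The extra-stimulus conduction-interval method was adapted for in vitro use. FRP and CT were read from a conduction-interval curve before and after various compound concentrations, and expressed as percent change from control. Compounds were taken from 10 mM deionized-water stock into Tyrode's. Each strip was used once as its own control.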

[11] = species: Canis familiaris; assay: In vitro electrophysiological evaluation in canine cardiac occurred is 100 uM.; assay type: functional; settings: Canis lupus familiaris; Heart
[12] = species: Canis familiaris; assay: In vitro electrophysiological evaluation in canine cardiac Purkinje fibres reported as percent change Vmax at 10 uM at concentration range of 1-100 uM; Minimal (<10% decrease or increase in V max).; assay type: functional; settings: Canis lupus familiaris, Purkinje fiber; in short: as §2
[13] = species: Canis familiaris; assay: In vitro electrophysiological evaluation in canine cardiac Purkinje fibres reported as maximum percent change Vmax concentration range of 1-100 uM; Minimal (<10% decrease or increase in V max).; assay type: functional; settings: Canis lupus familiaris; Purkinje fiber; in short: as §2
[14] = species: Canis familiaris; assay: In vitro electrophysiological evaluation in canine cardiac Purkinje fibres reported as % change for action potential duration at 10 uM at 1-100 uM concentration range; assay type: functional, Canis lupus familiaris, Purkinje fiber; in short: as §2
[15] = species: Canis familiaris; assay: In vitro electrophysiological activity in canine cardiac occurred is 100 uM.; assay type: functional, Canis lupus familiaris, Heart
[16] = species: Canis familiaris; assay: In vitro electrophysiological evaluation in canine cardiac ventricular muscle reported as % change for the functional refractory period (FRP) at 10 uM at concentration range of 0.1-100 uM; parameters: species or system Canis lupus familiaris, Muscle tissue; in short: as §4
[17] = species: Canis familiaris; assay: In vitro electrophysiological evaluation in canine cardiac ventricular muscle reported as maximum % change for conduction time(CT) at […] concentration range; Minimal (<10% decrease or increase in CT).; assay type: functional, Canis lupus familiaris, Muscle tissue; in short: as §4
[18] = species: Canis familiaris; assay: In vitro electrophysiological evaluation in canine cardiac Purkinje fibres reported as % change for action potential duration at a concentration of 10 uM; assay type: functional, Canis lupus familiaris, Purkinje fiber; in short: as §2

Row | SMILES | APD95 [1] | APD95 [2] | Vmax [3] [%] | APD95 [4] [%] | APD95 [5] [%] | Vmax [6] [%] | Vmax [7] [%] | APD95 [8] [%] | CT [9] [%] | FRP [10] [%] | Vmax [11] [%] | Vmax [12] [%] | Vmax [13] [%] | APD95 [14] [%] | APD95 [15] | FRP [16] [%] | CT [17] [%] | APD95 [18] [%]
1 | CCN(CC)CCCCc1ccc(Cl)cc1 | 38% and 27% | 38% and 27% | < 10 | 25 | 21 | < 10 | -57 | -15 |  |  |  |  |  |  |  |  |  | 
2 | CCOC(=O)C(CC1C(=O)C2CCN1CC2)C(=O)c1ccc(Cl)c([N+](=O)[O-])c1.Cl (stereo not drawn) |  |  |  |  |  |  |  |  | <10 | 20 | -12 | < 10 | < 10 | -2 | -2% and -7% | 17 | <10 | 0
